The list is not random: actives were taken first. Their share in the collection is about 5.6%.
GRIN3A LBD mod = binders of NR3A ligand-binding domain, primary screen, biophysical, differential scanning fluorimetry, uHTS; Glutamate receptor ionotropic, NMDA 3A (GRIN3A) ligand-binding domain; Tm shift relative to glycine control, % at 25 µM; NR3A LBD differential scanning fluorimetry, Tm shift; 0% = protein alone, 100% = glycine-bound protein; AID 1259313, 2017; 2.5% of 340,000 active;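 active = melting temperature shift of at least 10% of the positive control shift, at one fixed dose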
UPR XBP1 act = activators of adaptive XBP1 UPR arm, primary screen, cell-based, CHO-XBP1 luciferase reporter, luminescence, uHTS | activation, % at 20 µM | IRE1-XBP1 UPR activation; percent of tunicamycin response, DMSO as zero | AID 463104, 2010 | 0.33% of 330,000 active;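 active = versus positive control, 20 µM dose yields 30% or more activation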;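 also: 100% = tunicamycin at 10 µg/mL and 0% = DMSO only wells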
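Material – CHO cell line with stable XBP1 luciferase reporter · Buffer or medium – F12 plus 10% FBS · Compound – single point, 20 µM final compound, 1% DMSO · Schedule – 16-18 h cell attachment at 37 °C, then 6 h compound exposure · Signal – Steady-Glo luminescence read · Benchmarks – high control tunicamycin 10 µg/mL final, low control DMSO vehicle only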
CHOP inhibitor = inhibitors of CHOP promoter induction, primary screen, cell-based, unfolded protein response, luciferase reporter; CHO-K1 CHOP-promoter luciferase, tunicamycin-induced, 15-18 h; inhibition, % at 10 µM; 3.8% of 220,000 active;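 active = compounds that reduced the stress-induced luciferase reporter signal by more than about 70% of percent inhibition, limit read from the data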;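 also: 0% = tunicamycin plus vehicle and 100% = wells without tunicamycin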
MPTP block = mitochondrial permeability transition pore inhibitors, primary screen, biochemical, isolated mouse mitochondria, absorbance. inhibition, % at 10 µM. 1.4% of 360,000 active. AID 602449, 2012. Ca2+ swelling absorbance, 30 min;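 active = inhibition of 50% or more, scaled per plate between neutral and stimulator controls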;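 also: 0% = DMSO wells given calcium and 100% = 1 mM EGTA wells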
UPR CHOP act = activators of apoptotic CHOP UPR arm, primary screen, cell-based, CHO-CHOP luciferase reporter, luminescence, uHTS; UPR activation; percent of tunicamycin response over DMSO baseline; activation, % at 10 µM; 0.34% of 330,000 active;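 active = at 10 µM dose, activation of 40% or more, normalized to positive control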;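 also: 100% = tunicamycin at 10 µg/mL and 0% = DMSO alone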
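Evaluation: % reporter activation, DMSO baseline versus tunicamycin full activation; System: CHO-CHOP luciferase reporter cell line; Input: 500 cells/well; Incubation: 6 h compound treatment, 37 °C; Measured by: Steady-Glo luciferase luminescence; Dosing: one dose, 10 µM in 0.5% DMSO; Buffer or medium: F12 medium, 10% FBS; Benchmarks: positive tunicamycin 10 µg/mL, negative DMSO alone.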
aDG glyco act = activators of alpha-DG glycosylation, primary screen, uHTS, Pro5-aDG cells, AlphaScreen; alpha-DG glycosylation AlphaScreen (IIH6); 0% Pro5, 100% B10-LARGE cell signal; activation, % at 10 µM; 0.22% of 360,000 active; AID 624168, 2012;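 active = activation of at least 8% versus controls, or a plate z-score of at least 8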;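 also: Pro5 are CHO cells carrying HIG-tagged alpha-DG that lacks glycosylation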
UPR XBP1 confirm = IRE1-XBP1 UPR arm activators, confirmation, cell-based, CHO-XBP1 luciferase reporter, luminescence, single concentration | shares compounds with UPR XBP1 act | activation, % at 20 µM | 63% of 1,000 active;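 active = reporter signal at least 30% of the positive control's activation in two or more of four replicate wells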;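 also: plate controls were DMSO negative control for no effect and tunicamycin 10 µg/mL positive control for full effect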
MPTP counter = fluorescence retest of MPTP screen hits in isolated mitochondria, single concentration. shares compounds with MPTP block. membrane potential, Rhodamine 123 fluorescence. inhibition, % at 10 µM. 78% of 5,000 active; in the data active = inhibition above about 22%;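 also: 0% = DMSO vehicle and 100% = positive control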
MPTP abs DR = mitochondrial permeability transition pore inhibitors, dose response, biochemical, absorbance, uHTS hits; 58% of 780 active; shares compounds with MPTP block; IC50, µM; AID 651561, 2012; isolated mitochondria swelling; in the data active = IC50 below about 20 µM
MPTP cs DR = fluorescent counter-screen in isolated mitochondria, dose response, counter-screen for MPTP inhibitor project, biochemical, fluorescence, uHTS hits. shares compounds with MPTP block. isolated mitochondria counterscreen, fluorescence read-out. IC50, µM. 49% of 780 active; in the data active = IC50 below about 80 µM
* hit, by the source's call; i = inactive; . = no result shown.

SMILES | GRIN3A LBD mod | UPR XBP1 act | CHOP inhibitor | MPTP block | UPR CHOP act | aDG glyco act | MPTP counter | others
CCCCCCCCCCOC(=O)Cn1c(COc2ccccc2OC)[n+](C)c2ccccc21 | -408 | 77* | . | 53* | 11 | 0 | 95* | UPR XBP1 confirm=52*
COc1ccc(NC(=S)N(Cc2ccc(C(=O)O)cc2)Cc2ccc(OC)c(OC)c2)cc1 | 2 | -2 | 9 | 0 | 0 | 0 | .
CCC(CC)CN1CCC(CN2C(=S)NC[C@@H]2CC(C)C)CC1 | 0 | . | . | 4 | . | 0 | .
O=C(CCN1CCOCC1)NNC(=S)NC(=O)c1ccc(Br)cc1 | -1 | -2 | 41 | -1 | 1 | 0 | .
O=C(N/N=C/c1ccccc1Cl)c1[nH]c2ccc(Br)cc2c1-c1ccccc1 | 29* | 50* | -8 | 82* | 0 | 0 | 88* | UPR XBP1 confirm=59*
CC(=O)c1ccc(NC(=S)NCc2ccc(Cl)cc2Cl)cc1 | 16* | -2 | 69 | 95* | 0 | 1 | 94*
CC(C)(C)c1nnc(NS(=O)(=O)c2cc(Cl)ccc2Cl)s1 | 2 | -5 | . | 0 | 0 | 0 | .
CCCCCCCCN1C(=O)[C@H](CC(=O)N2CCCC2)C[C@@]2(C(=O)OC)CCCCC=C12 | . | . | . | -3 | . | 0 | .
FC(F)(F)c1cc(CCN2CCNC[C@@H]2Cc2ccccc2)cc(C(F)(F)F)c1 | -4 | 37* | . | 92* | 2 | 2 | -22 | UPR XBP1 confirm=18
O=C(CCN1C(=O)/C(=C/c2ccc(Cl)cc2)SC1=S)NCCCn1ccnc1 | 5 | -3 | . | 60* | 3 | 0 | 72*
Cc1ccc2cc(C(c3nnnn3Cc3ccccc3)N3CCc4ccccc43)c(=O)[nH]c2c1 (stereo not given) | -5 | -3 | -14 | -1 | -2 | 0 | .
COc1cc(=O)[nH]c(SC(C)C(=O)Nc2ccc3ccccc3c2)n1 (stereo not given) | -13 | 0 | . | -2 | 0 | 1 | .
Cc1[nH]c2ccccc2c1C(=O)CN1CCN(C/C=C/c2ccccc2)CC1 | 1 | -3 | 10 | 65* | -2 | 1 | -9 | MPTP abs DR=17*;MPTP cs DR=52*
COC(=O)c1c(NC(=O)c2nc3ccccc3s2)sc2c1CC(C)(C)NC2(C)C | 0 | 41* | 67 | 60* | 26 | 0 | -9 | UPR XBP1 confirm=48*;MPTP abs DR=i;MPTP cs DR=>80
CC(=O)c1cccc(Nc2nc(-c3cccc([N+](=O)[O-])c3)cs2)c1 | 20* | 43* | 55 | 94* | 5 | 0 | 76* | UPR XBP1 confirm=32*
CCOc1ccc(CCNC(=O)CSc2cc(=O)n(C)c3cc(Cl)ccc23)cc1OCC | -1 | -3 | 11 | 0 | 4 | 0 | .
CCCC(=O)N1CCCC1(C)C(=O)Nc1ccc2nc(C)ccc2c1 (stereo not given) | . | . | . | 0 | . | 0 | .
CSc1ncc(Cl)c(C(=O)Nc2ccccc2Br)n1 | 2 | 4 | 19 | 3 | 0 | 0 | .
CCc1cccc(OCC(=O)Nc2ccc(C)c(S(=O)(=O)N3CCCCCC3)c2)c1 | 9 | -7 | . | 0 | 1 | 0 | .
O=C1COc2ccccc2N1Cc1ccc(Cl)cc1 | 1 | -1 | . | 1 | 0 | 0 | .
Cc1cc(C)c2sc(N(CCCN(C)C)C(=O)c3ccc(S(=O)(=O)N4CCCc5ccccc54)cc3)nc2c1 | 2 | 31* | . | 64* | 8 | 2 | -16 | UPR XBP1 confirm=54*
CCCCCCCCCCn1ccc(=N)cc1 | -4 | 35* | 80* | 65* | 18 | 1 | 90* | UPR XBP1 confirm=24
O=C(COC(=O)CNS(=O)(=O)/C=C/c1ccccc1)Nc1cc(S(=O)(=O)N2CCCCC2)ccc1Cl | 0 | -2 | -4 | 70* | 2 | 0 | 14 | MPTP abs DR=i;MPTP cs DR=11*
O=C1CCCN1C(=O)CSc1nnnn1-c1cccc(F)c1 | 3 | -2 | . | -2 | 1 | 0 | .
CCOC(=O)c1c(NC(=O)C2c3ccccc3Oc3ccccc32)sc(C(C)=O)c1C | 1 | -3 | 71* | 85* | 10 | 2 | -5 | MPTP abs DR=i;MPTP cs DR=8.6*
CCc1ccc(/C(C)=N\Nc2ccc([N+](=O)[O-])cc2)cc1 | -1 | 2 | 69 | 58* | 0 | 0 | 51*
NC(=S)N=Nc1c(O)n(CCCl)c2ccc(Br)cc12 | -7 | 8 | -37 | 4 | 1 | 1 | .
